Experiments:
MBP-sAnk1_29–155 [1] = experiment: SPR direct binding of GST-obscurin constructs to MBP-sAnk1; design: species or system rat; conditions: GST fusion constructs vs MBP-sAnk1_29–155
Summary of the method: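 GST-obscurin constructs, expressed in BL21* pLysS cells (1 mM IPTG, 4 h) and affinity-purified, were captured by anti-GST on a CM5 chip. MBP-sAnk1 was applied over a wide concentration range. Signal from a GST-only chip and a buffer blank was subtracted. Kinetic rate constants and KD came from 1:1 binding model fits.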

[2] = test system: MBP-sAnk1_29–155 / GST-Obsc6231–6260; type: binding, rat; conditions: for molar excess of peptide over sAnk1 needed to inhibit binding by 50%: binding of GST-Obsc6231–6260 construct to sAnk1, 1 µM MBP-sAnk1, SPR
Summary of the method: (§1)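 Each GST-obscurin fusion was expressed in BL21* pLysS cells (1 mM IPTG, 4 h), affinity-purified, and captured by anti-GST on a CM5 SPR chip. 1 µM MBP-sAnk1 was pre-mixed with synthetic 6316–6345 or 6231–6260 oligopeptide at varying relative molar amounts, then flowed over the chip. Inhibition constant = reciprocal of the peptide:sAnk1 concentration ratio blocking maximal binding by 50%.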

[3] = test system: MBP-sAnk1_29–155 / GST-Obsc6316–6345; design: species or system rat; conditions: binding to GST-Obsc6316–6345
Summary of the method: as §1

MBP-sAnk1_29–155 [4] = experiment: SPR competition, oligopeptide inhibition of MBP-sAnk1 binding; design: species or system rat; conditions: binding of MBP-sAnk1_29–155 to either GST-Obsc6316–6345 or GST-Obsc6231–6260

molar excess of peptide over sAnk1 needed to inhibit binding by 50% [2] | Ratio of inhibition constants, 6316–6345 to 6231–6260 oligopeptide ([2]; binding to GST-Obsc6231–6260) | Ratio of inhibition constants, 6316–6345 to 6231–6260 oligopeptide [3] | relative inhibition of binding vs 6231–6260 oligopeptide (MBP-sAnk1_29–155 [4]) | Substance | binding to sAnk1 by SPR (in words) (MBP-sAnk1_29–155 [1])
~ 2 fold molar excess | 3.29 | 3.00 | ~ 3 fold | Obsc6316–6345 oligopeptide: synthetic oligopeptide containing obscurin residues 6316–6345 (GAAWPGAGTGELLWDVHSHVVRETTQRTYT; UniProt Q5VST9 6316-6345, looked up, fragment) | no significant difference in binding between Obsc6316–6436 and Obsc6316–6345
~ 6 fold molar excess | – | – | – | Obsc6231–6260 oligopeptide: synthetic oligopeptide containing obscurin residues 6231–6260 | –
